ChEMBL document CHEMBL2380254, “Optimization of tocotrienols as antiproliferative and antimigratory leads” (Eur J Med Chem, 2013)
Active and inactive are the calls of the source. No cut-off for these calls is given here.

Experiments:
[1] = tested on: MOLT-4; assay: Growth inhibition of human MOLT4 cells assessed as cell growth at 10 uM after 48 hrs by sulforhodamine B assay; type: functional; details: MOLT-4, 48 h, read-out: Activity
Summary of the method: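 Single 10 µM dose applied to suspension cells in RPMI 1640 with 5% FBS and 2 mM L-glutamine for 48 h at 37 °C. Settled cells were fixed with 80% TCA (16% final), stained with SRB, and read at 515 nm. Percent growth was calculated against time-zero and untreated control optical densities.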

[2] = tested on: MCF7; assay: Growth inhibition of human MCF7 cells after 48 hrs by sulforhodamine B assay; type: functional; details: MCF7, 48 h
Summary of the method: (§1)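 NCI-60 panel cells grown in RPMI 1640 with 5% FBS and 2 mM L-glutamine, seeded at 5000–40,000 cells/well and preincubated 24 h. Five 10-fold dilutions (0.001–100 µM) from DMSO stocks were added for 48 h at 37 °C. Adherent cells were fixed with cold TCA (10% final) for 60 min at 4 °C, stained with 0.4% SRB, and read at 515 nm. GI50 was set where 100×(T−T0)/(C−T0)=50.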

[3] = tested on: OVCAR-8; assay: Growth inhibition of human OVCAR8 cells after 48 hrs by sulforhodamine B assay; type: functional; details: OVCAR-8, 48 h; summary of the method: as §1
[4] = tested on: SK-MEL-28; assay: Growth inhibition of human SK-MEL-28 cells after 48 hrs by sulforhodamine B assay; type: functional; details: SK-MEL-28, 48 h; summary of the method: as §1
[5] = tested on: SK-MEL-5; assay: Growth inhibition of human SK-MEL-5 cells after 48 hrs by sulforhodamine B assay; type: functional; details: SK-MEL-5, 48 h; summary of the method: as §1
[6] = tested on: SNB-75; assay: Growth inhibition of human SNB75 cells after 48 hrs by sulforhodamine B assay; type: functional; details: SNB-75, 48 h
Summary of the method: (§2)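 NCI-60 five-dose screen. Cells were grown in RPMI 1640 with 5% FBS and 2 mM L-glutamine, plated at 5000–40,000 cells/well and incubated 24 h before dosing, with T0 plates TCA-fixed. DMSO stocks were diluted to doses of […] and exposed 48 h at 37 °C, 5% CO2. Cells were fixed with cold TCA (final 10%, 60 min, 4 °C), stained with 0.4% SRB in 1% acetic acid for 10 min, solubilized in 10 mM trizma base and read at 515 nm. GI50 is where 100×(T−T0)/(C−T0)=50.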

[7] = tested on: K562; assay: Growth inhibition of human K562 cells after 48 hrs by sulforhodamine B assay; type: functional; details: K562, 48 h
Summary of the method: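 NCI-60 screen: cells in RPMI 1640 with 5% FBS and 2 mM glutamine, 5000–40,000 cells/well, preincubated 24 h. Five concentrations (10-fold dilutions; 100 to 0.001 µM) applied for 48 h at 37 °C. TCA fixation, SRB stain, absorbance at 515 nm. Time-zero plates included; GI50 where 100×(T−T0)/(C−T0)=50.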

[8] = tested on: MCF-10A; assay: Selectivity index, ratio of IC50 for human MCF10A cells to ratio of IC50 for mouse +SA cells; type: functional
Summary of the method: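 Index is the IC50 in MCF10A divided by the IC50 in +SA. +SA cells were kept in serum-free DMEM/F12 defined medium and given BSA-conjugated compounds at 0–40 µM (DMSO <0.1%). MCF10A cells were plated at 10×10^4 cells/well and fed compounds in serum-free medium.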

[9] = tested on: MCF-10A; assay: Antiproliferative activity against human MCF10A cells by MTT assay; type: cell-based
Summary of the method: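 MCF10A kept in DMEM/F12 with 5% horse serum, hydrocortisone, cholera toxin, insulin and EGF, plated at 10 × 10^4 cells/well. Compounds from DMSO stock (final DMSO <0.1%, equal across groups) fed in serum-free media. Viable cell number by MTT; IC50 by non-linear regression.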

[10] = tested on: +SA cell; assay: Antitumor activity against mouse +SA cells allografted in BALB/c mouse assessed as reduction in tumor volume at 0.5 mg, iv administered on day 40 post challenge for 14 days; type: functional, organism-based
Summary of the method: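 Female BALB/c mice, 3–4 months old, given 1 × 10^6 +SA cells into the #4 mammary fat pad under ketamine/xylazine. About 40 days later, once tumors were palpable, 0.5 mg in 0.1 mL propylene glycol/DMSO (1:1) by daily tail-vein injection for 14 days; vehicle controls. Caliper volume L×W²/2 and body weight recorded every other day. 14–15 mice/group; ANOVA with Duncan's test.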

[11] = tested on: MDA-MB-231; assay: Antimigratory activity against human MDA-MB-231 cells after 24 hrs by wound-healing assay; type: functional, cell-based; details: MDA-MB-231, 24 h
Summary of the method: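 MDA-MB-231 in RPMI 1640 with 10% FBS grown to >95% confluent monolayer, scratched with a pipette tip and washed. Then 24 h exposure in 0.5% serum at five non-toxic concentrations in DMSO, triplicate, DMSO as negative control. Diff Quick fixed and stained; migrated cells counted in ≥3 random 40× fields. IC50 = concentration inhibiting migration of 50% of cells.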

[12] = tested on: Mus musculus; assay: Toxicity in BALB/c mouse allografted with mouse +SA cells assessed as body weight change at 0.5 mg, iv administered on day 40 post challenge for 14 days; type: organism-based, +SA cell; details: in vivo, 336 h
Summary of the method: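 Female BALB/c mice, 3–4 months old, received 1×10^6 +SA cells in 0.1 mL medium into the #4 mammary fat pad. About 40 days later, once tumors were palpable, daily tail-vein injections began for 14 days: 0.5 mg in 0.1 mL propylene glycol/DMSO (1:1), with vehicle controls. Body weight was recorded every other day, with 14–15 mice per group. Analysis used ANOVA with Duncan's test.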

[13] = tested on: SW-620; assay: Growth inhibition of human SW620 cells after 48 hrs by sulforhodamine B assay; type: functional; details: SW-620, 48 h; summary of the method: as §2

| Structure (SMILES) | growth at 10 µM [1] [%] | GI50 [2] [nM] | GI50 [3] [nM] | GI50 [4] [nM] | GI50 [5] [nM] | GI50 [6] [nM] | GI50 [7] [nM] | Ratio IC50 [8] | IC50 [9] [nM] | Activity [10] | IC50 [11] [nM] | Activity [12] | GI50 [13] [nM] |
| --- | --- | --- | --- | --- | --- | --- | --- | --- | --- | --- | --- | --- | --- |
| CC(C)=CCC/C(C)=C/CC/C(C)=C/CC[C@]1(C)CCc2c3c(c(C)c(C)c2O1)OCN(CCCCCCO)C3 | -18.4 | 2730 | 3060 | 2760 | 2880 | 2460 | 2960 |  |  |  |  |  |  |
| CC(C)=CCC/C(C)=C/CC/C(C)=C/CC[C@]1(C)CCc2c3c(c(C)c(C)c2O1)OCN(CCCCCCCCCCO)C3 | 79.5 |  |  |  |  |  |  |  |  |  |  |  |  |
| COc1ccc(CCN2COc3c(C)c(C)c4c(c3C2)CC[C@@](C)(CC/C=C(\C)CC/C=C(\C)CCC=C(C)C)O4)cc1OC | 76 |  |  |  |  |  |  | 0.39 | 700 |  |  |  |  |
| CC(C)=CCC/C(C)=C/CC/C(C)=C/CC[C@]1(C)CCc2cc(O)c(C)c(C)c2O1 [GAMMA-TOCOTRIENOL] | 84.3 |  |  |  |  |  |  | 1.1 | 4400 | inactive | > 40000 | Non-toxic |  |
| CC(C)=CCC/C(C)=C/CC/C(C)=C/CC[C@]1(C)CCc2c3c(cc(C)c2O1)OCN(C1CCN(Cc2ccccc2)CC1)C3 |  | 1590 | 1400 | 2010 |  | 1670 |  |  |  |  |  |  | 480 |
| CC(C)=CCC/C(C)=C/CC/C(C)=C/CC[C@]1(C)CCc2c3c(c(C)c(C)c2O1)OCN(CCCCCCCCO)C3 | 2.94 | 2590 | 2670 | 2620 | 2900 | 2380 | 3500 | 1.43 | 2000 |  | 4700 |  |  |
| CC(C)=CCC/C(C)=C/CC/C(C)=C/CC[C@]1(C)CCc2c3c(cc(C)c2O1)OCN(CCCCO)C3 | -35.3 |  |  |  | 14500 |  | 7420 | 2.34 | 4200 |  | 2200 |  |  |
| CC(C)=CCC/C(C)=C/CC/C(C)=C/CC[C@]1(C)CCc2c3c(c(C)c(C)c2O1)OCN(CCCCCO)C3 | -24.8 | 3740 | 6390 | 5890 |  | 4030 |  | 5.24 | 8900 |  |  |  | 6050 |
| CC(C)=CCC/C(C)=C/CC/C(C)=C/CC[C@]1(C)CCc2c(CNCCc3ccc(O)cc3)c(O)c(C)c(C)c2O1 | 54.6 |  |  |  |  |  |  |  |  |  |  |  |  |
| COc1ccc(CCN2COc3cc(C)c4c(c3C2)CC[C@@](C)(CC/C=C(\C)CC/C=C(\C)CCC=C(C)C)O4)cc1OC | 0.05 | 1540 | 2200 | 1750 |  | 1200 |  |  |  |  |  |  | 2000 |
| CC(C)=CCC/C(C)=C/CC/C(C)=C/CC[C@]1(C)CCc2c3c(c(C)c(C)c2O1)OCN(CCc1ccc(O)cc1)C3 | 40.4 |  |  |  |  |  |  | 5.67 | 8500 |  | 4500 |  |  |
| CC(C)=CCC/C(C)=C/CC/C(C)=C/CC[C@]1(C)CCc2c3c(cc(C)c2O1)OCN(CCCCCO)C3 | -1.68 | 3740 | 6390 | 5890 |  | 4030 |  | 6.57 | 4600 |  |  |  | 6050 |
| CC(C)=CCC/C(C)=C/CC/C(C)=C/CC[C@]1(C)CCc2c3c(cc(C)c2O1)OCN(CCCCCCCCCCCCO)C3 | 48.5 |  |  |  |  |  |  |  |  |  |  |  |  |
| CC(C)=CCC/C(C)=C/CC/C(C)=C/CC[C@]1(C)CCc2c3c(cc(C)c2O1)OCN(CCCCCCO)C3 | -42.9 | 579 | 4450 | 2010 | 2500 | 3140 | 810 | 1.92 | 2500 |  | 1500 |  |  |
| CC(C)=CCC/C(C)=C/CC/C(C)=C/CC[C@]1(C)CCc2c3c(cc(C)c2O1)OCN(CCCCCCCCO)C3 | -58.6 | 515 | 4460 | 3430 | 2760 | 4110 | 772 | 2.15 | 1700 |  | 4900 |  |  |
| CC(C)=CCC/C(C)=C/CC/C(C)=C/CC[C@]1(C)CCc2c3c(cc(C)c2O1)OCN(CCCCCCCCCCO)C3 | 67.6 |  |  |  |  |  |  |  |  |  | 7200 |  |  |
| CC(C)=CCC/C(C)=C/CC/C(C)=C/CC[C@]1(C)CCc2c3c(c(C)c(C)c2O1)OCN(CCCCO)C3 | 35.8 | 1780 | > 10000 | > 10000 | > 10000 | 9350 | 2460 |  |  |  | 10700 |  |  |
| COc1ccc(CCNCc2c(O)c(C)c(C)c3c2CC[C@@](C)(CC/C=C(\C)CC/C=C(\C)CCC=C(C)C)O3)cc1OC | 30.3 |  |  |  |  |  |  |  |  | Active |  | Non-toxic |  |
| CC(C)=CCC/C(C)=C/CC/C(C)=C/CC[C@]1(C)CCc2c3c(c(C)c(C)c2O1)OCN(CCCCCCCCCCCCO)C3 | 90.5 |  |  |  |  |  |  |  |  |  |  |  |  |
| CC(C)=CCC/C(C)=C/CC/C(C)=C/CC[C@]1(C)CCc2c3c(cc(C)c2O1)OCN(CCc1ccc(O)cc1)C3 | -3.07 | 1280 | 5840 | 5590 | 5420 | 4740 |  | 2.09 | 1900 |  | 2400 |  | 1590 |
| CC(C)=CCC/C(C)=C/CC/C(C)=C/CC[C@]1(C)CCc2c3c(cc(C)c2O1)OCN(CCCO)C3 | -20.3 | 1660 | 1950 | 1780 |  | 1290 |  | 3.61 | 6500 |  | 6000 |  | 1830 |
